Test results reported in publication PMC3135177 (Organic & biomolecular chemistry, 2010).

What was measured:
SirT1 [1] = molecular target: T1, SirT1 (Homo sapiens, UniProt Q96EB6); settings: NAD+ as substrate on SIRT1; cited from earlier work
T1 sequence (Q96EB6 1-747): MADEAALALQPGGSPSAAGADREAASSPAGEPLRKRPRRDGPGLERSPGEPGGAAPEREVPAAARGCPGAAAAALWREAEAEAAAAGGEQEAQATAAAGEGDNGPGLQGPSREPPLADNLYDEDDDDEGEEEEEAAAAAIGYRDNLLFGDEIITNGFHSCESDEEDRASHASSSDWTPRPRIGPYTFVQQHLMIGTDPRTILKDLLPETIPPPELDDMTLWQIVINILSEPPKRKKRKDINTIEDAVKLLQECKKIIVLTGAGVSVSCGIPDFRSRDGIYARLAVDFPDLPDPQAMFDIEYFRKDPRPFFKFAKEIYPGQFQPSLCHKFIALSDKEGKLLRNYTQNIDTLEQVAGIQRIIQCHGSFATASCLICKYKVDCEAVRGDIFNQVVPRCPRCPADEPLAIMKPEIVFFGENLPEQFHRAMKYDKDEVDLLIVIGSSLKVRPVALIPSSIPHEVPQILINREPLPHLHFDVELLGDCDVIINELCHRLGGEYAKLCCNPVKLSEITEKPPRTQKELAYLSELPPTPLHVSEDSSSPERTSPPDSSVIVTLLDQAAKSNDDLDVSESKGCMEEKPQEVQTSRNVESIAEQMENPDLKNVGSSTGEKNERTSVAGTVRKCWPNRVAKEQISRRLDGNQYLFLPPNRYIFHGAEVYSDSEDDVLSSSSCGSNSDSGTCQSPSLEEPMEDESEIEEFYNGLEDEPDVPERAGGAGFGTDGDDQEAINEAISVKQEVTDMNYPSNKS

Af2Sir2 = molecular target: T2, Af2Sir2 (Archaeoglobus fulgidus, UniProt O30124); test: Inhibition of sirtuin-catalyzed deacetylation, Af2Sir2; type: biochemical
T2 sequence (O30124 1-253): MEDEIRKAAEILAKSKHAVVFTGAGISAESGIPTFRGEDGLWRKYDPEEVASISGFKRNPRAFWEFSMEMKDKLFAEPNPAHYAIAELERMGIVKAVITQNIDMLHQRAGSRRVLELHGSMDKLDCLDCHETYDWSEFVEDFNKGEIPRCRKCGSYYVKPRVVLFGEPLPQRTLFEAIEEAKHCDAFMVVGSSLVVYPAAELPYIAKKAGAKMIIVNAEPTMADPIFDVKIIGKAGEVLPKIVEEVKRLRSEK

Yeast Sir2 = Yeast Sir2 (Saccharomyces cerevisiae, UniProt P06700); test: Inhibition of sirtuin-catalyzed deacetylation, yeast Sir2; type: biochemical
Yeast Sir2, sequence (P06700 whole entry): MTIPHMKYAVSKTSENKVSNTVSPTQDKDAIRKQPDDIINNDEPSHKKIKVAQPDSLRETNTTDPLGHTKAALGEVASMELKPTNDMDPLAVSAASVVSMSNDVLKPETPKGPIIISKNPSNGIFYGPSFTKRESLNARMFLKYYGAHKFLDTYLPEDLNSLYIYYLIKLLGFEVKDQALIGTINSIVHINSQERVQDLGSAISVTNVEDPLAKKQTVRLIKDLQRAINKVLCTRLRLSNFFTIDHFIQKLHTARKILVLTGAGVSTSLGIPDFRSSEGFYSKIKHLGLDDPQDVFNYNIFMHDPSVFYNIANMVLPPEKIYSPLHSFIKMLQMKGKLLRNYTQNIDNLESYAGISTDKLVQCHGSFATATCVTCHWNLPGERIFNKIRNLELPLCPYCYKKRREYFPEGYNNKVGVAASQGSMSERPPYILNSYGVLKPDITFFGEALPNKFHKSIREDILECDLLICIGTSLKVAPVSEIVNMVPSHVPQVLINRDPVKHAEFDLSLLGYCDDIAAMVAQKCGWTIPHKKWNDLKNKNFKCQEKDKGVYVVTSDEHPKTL

SirT1 [2] = molecular target: T1, SirT1; test: Inhibition of sirtuin-catalyzed deacetylation, SirT1; type: biochemical
In short: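 Purified SirT1 was incubated with NAD+, the test compound and an acetylated peptide substrate at 37 °C for 30–60 min. Activity was expressed as percent remaining, with uninhibited set at 100%, and plotted against log[test compound] in nM. IC50 came from a fit to v(%) = v(%)I − [v(%)I(10^x)/(10^x + IC50)].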

SirT2 = molecular target: T3, SirT2 (Homo sapiens, UniProt Q8IXJ6); test: Inhibition of sirtuin-catalyzed deacetylation, SirT2; type: biochemical
T3 sequence (Q8IXJ6 1-389): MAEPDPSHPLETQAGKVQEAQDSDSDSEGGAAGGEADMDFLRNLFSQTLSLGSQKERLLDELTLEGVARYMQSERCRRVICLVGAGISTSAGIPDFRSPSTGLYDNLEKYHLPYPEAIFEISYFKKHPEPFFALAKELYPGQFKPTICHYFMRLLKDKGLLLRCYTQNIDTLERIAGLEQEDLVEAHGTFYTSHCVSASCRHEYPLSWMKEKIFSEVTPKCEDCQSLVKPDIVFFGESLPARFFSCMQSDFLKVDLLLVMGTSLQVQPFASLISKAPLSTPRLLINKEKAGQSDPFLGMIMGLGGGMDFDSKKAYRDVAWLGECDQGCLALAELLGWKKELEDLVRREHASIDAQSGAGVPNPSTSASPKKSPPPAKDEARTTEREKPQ

Structure (SMILES)	Km (SirT1 [1]) [µM]	IC50 (Af2Sir2) [µM]	IC50 (Yeast Sir2) [µM]	IC50 (SirT1 [2]) [µM]	Ki (SirT1 [2]) [µM]	IC50 (SirT2) [µM]
NC(=O)c1ccc[n+]([C@@H]2O[C@H](COP(=O)([O-])OP(=O)(O)OC[C@H]3O[C@@H](n4cnc5c(N)ncnc54)[C@H](O)[C@@H]3O)[C@@H](O)[C@H]2O)c1 [NAD^+]	165					
COC(=O)[C@H](C)NC(=O)[C@H](C)NC(=O)[C@H](CCCCNC(C)=S)NC(=O)c1ccc([N+](=O)[O-])cc1 [compound 1, N^α-4-nitrobenzoyl-N^ε-thioacetyl-lysinyl-alaninyl-alanine methyl ester]		131 ± 26	19.5 ± 5.8	6.5 ± 1	0.611	13.1 ± 0.54
